# Assay outcomes (PubChem BioAssay)
# dFosB activator = mouse delta FosB homodimer activation; AID 493131; purified delta FosB, TAMRA-CDK5 oligo fluorescence polarization; percent of positive-control signal above neutral wells; activation, % at 25 µM; hit rate 0.99% among 340,000;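 active means mean activation above about 17%, with every replicate also reaching it, limit read from the data, passing the limit was not always enough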
# CAL PDZ FP-1 = CAL PDZ (human) peptide binding inhibition. AID 602252. hit rate 0.92% among 300,000. purified CAL PDZ, TMR-peptide fluorescence polarization, 1 h. inhibition, % at 24.9 µM. Q9HD26;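 active means mean inhibition of at least 30% with at least half of replicates also reaching 30%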
# CAL PDZ FP-2 = inhibitors of human CAL PDZ peptide binding | purified CAL PDZ, TMR-peptide fluorescence polarization, 1 h | inhibition, % at 20 µM | hit rate 0.02% among 330,000 | AID 504414;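 active means highest replicate inhibition of at least 40%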
#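 System: purified tagged CAL PDZ domain construct (CerCALP). Schedule: 1 h incubation at room temperature before polarization reading. Medium: 25 mM sodium phosphate pH 7.4, 150 mM NaCl, TCEP, IgG, Thesit. Read-out: percent inhibition from loss of millipolarization. Measured by: FP readout, S and P plane fluorescence. Probe or stimulus: fluorescent TMR peptide probe.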
# PKA-R1A act = PKA-R1A complex activation. P00514+P68181. PKA-R1A dissociation, Cy5-IP20 fluorescence polarization; scaled: DMSO 0%, 113 µM cGMP 100%. activation, % at 11.4 µM. hit rate 0.083% among 340,000. AID 504707;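 active means percent activation above the mean of all tested compounds plus 3 SD, cut at about 19% in these data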;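 further: higher means more PKAc released from R1A so a rise in polarization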
# PKA-R2B activ = activators of human PKA-R2B complex. P22694+P31323. PKA-R2B holoenzyme dissociation, Cy5-IP20 fluorescence polarization; R2B truncated from residue 108, S112A mutant; 0% DMSO only, 100% 113 µM cGMP. activation, % at 11.4 µM. hit rate 0.079% among 340,000;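 active means activation above a cutoff set at the mean over all compounds plus 3 SD, cut at about 18% in these data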;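 further: higher means more holoenzyme dissociation and a rise in polarization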
# Target sequence (P31323 whole entry, looked up, other chains not shown, the tested form may be a part): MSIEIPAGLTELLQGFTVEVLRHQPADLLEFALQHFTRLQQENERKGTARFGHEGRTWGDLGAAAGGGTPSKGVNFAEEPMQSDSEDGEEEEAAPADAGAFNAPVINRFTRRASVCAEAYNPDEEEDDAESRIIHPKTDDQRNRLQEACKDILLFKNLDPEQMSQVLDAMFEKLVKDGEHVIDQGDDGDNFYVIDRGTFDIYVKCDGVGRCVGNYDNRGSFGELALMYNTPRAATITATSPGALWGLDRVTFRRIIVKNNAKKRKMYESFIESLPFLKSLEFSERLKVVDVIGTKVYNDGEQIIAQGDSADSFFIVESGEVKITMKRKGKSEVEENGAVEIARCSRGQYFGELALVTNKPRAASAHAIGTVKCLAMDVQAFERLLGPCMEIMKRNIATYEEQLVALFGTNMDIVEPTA
# NTR1 agonist = activates human neurotensin receptor 1; activation, % at 20 µM; hit rate 0.17% among 330,000; NTR1-U2OS beta-arrestin-GFP spot imaging, agonist mode; P30989;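 active means activation at or above 40% of the spot to cytoplasm intensity ratio, with at least 20 cells analyzed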
# A number is an active result; - = inactive; . = no result given. Hits are enriched below; roughly 2% of the tested compounds scored in any of these assays.
SMILES,dFosB activator,CAL PDZ FP-1,CAL PDZ FP-2,PKA-R1A act,PKA-R2B activ,NTR1 agonist
O=C(c1cc(COc2c(F)cccc2F)on1)N(Cc1ccccc1)CC1CC1,-,64,-,-,-,-
CC(=O)c1cnc2nc(SCc3ccc(C)cc3)nn2c1C,-,.,-,-,-,-
CN(C)c1ccc(NC(=O)c2sc(SCC(=O)Nc3ccc(Br)cc3)nc2N)cc1,28,-,.,-,-,-
COc1ccc(CN2C(=O)C(CC(=O)NC(c3ccccc3)c3ccccc3)CC(C(=O)N(C(C)C)C(C)C)=C2C)cc1 (centres undefined),.,.,.,-,-,.
c1cnn(Cc2cnc(N3CCOCC3)s2)c1,-,61.1,-,-,-,-
Cc1ccc(S(=O)(=O)Nc2c(C)nc3nc(C)[nH]n3c2=O)c(C)c1,-,-,-,-,-,-
Oc1ccccc1-c1cc(-c2ccc(F)cc2)n[nH]1,-,34,-,-,-,-
CCOCCCNC(=O)CCCOc1ccccc1,-,70,-,-,-,-
CCN(C(=O)c1cccc(NC(=O)c2ccccc2)c1)C1CCCCC1,-,57,-,-,-,-
COc1ccc(OCC(=O)Nc2ccc3oc(-c4ccncc4)nc3c2)cc1,-,-,-,-,-,-
CN1C(=CC=C2C=C(I)C(=O)C(I)=C2)C(C)(C)c2ccccc21,175,-,-,-,-,.
COc1cc(OC)cc(-c2c(-c3cccs3)c3cc(-c4ccc5[nH]ccc5c4)ccc3n2C)c1,-,-,-,-,-,-
O=C(c1cccs1)N1CCN(S(=O)(=O)c2cccs2)CC1,-,-,-,-,-,-
Cc1ccc(-n2c(COc3c(C)cccc3C)nnc2SCC(=O)Nc2nccs2)cc1,21,-,.,-,-,-
O=C(N/N=C/c1ccco1)c1cc(-c2cccs2)[nH]n1,-,41,-,-,-,-
COc1cc2c(cc1OC)C(C)N(C(=O)c1cccs1)CC2 (centres undefined),-,-,-,-,-,-
COc1cc(C(=O)Nc2cccc(C(C)=O)c2)cc(OC)c1OC,-,.,-,-,-,-
CC(CCCN1CCCC1)Nc1ccnc2cc(Cl)ccc12 (centres undefined),42,-,-,-,-,.
COc1cc(/C=N/N=C(/N)c2nonc2N)cc(Br)c1OCc1ccccc1C,-,-,-,-,-,-
O=C(CN1C(=O)C2C3C=CC(C3)C2C1=O)OCC(=O)c1ccc(Cl)cc1 (centres undefined),-,74,-,-,-,-
CNS(=O)(=O)c1cccc(C(=O)OCC(=O)c2ccc3c(c2)OCCO3)c1,-,45.2,-,-,-,-
Cc1cccc(C)c1N1CCN(CCn2c(=S)[nH]c3ccccc3c2=O)CC1,-,-,-,-,-,-
CC1CCCC(NC(=O)Cn2cc(C(F)(F)F)cc(Cl)c2=O)C1C (centres undefined),-,-,-,-,-,-
COc1ccc(N2CCN(CCCn3cnc4c(OC)ncnc43)CC2)cc1,.,.,.,-,-,.
O=C(Nc1nc2ccccc2[nH]1)c1cc2ccccc2o1,-,46,-,-,-,-
SMILES,dFosB activator,CAL PDZ FP-1,CAL PDZ FP-2,PKA-R1A act,PKA-R2B activ,NTR1 agonist
C[C@@H]1CN([C@@H](C)CO)C(=O)CCCn2nncc2CO[C@H]1CN(C)Cc1cccc(C(F)(F)F)c1,.,.,.,-,-,.
CC(=O)c1ccc(N2CCN(S(=O)(=O)c3c(C(=O)N4CCCC4)c(C)n(C)c3C)CC2)cc1,-,80.2,-,-,-,-
Cc1ccc(C(=O)N(C)Cc2ccc(N3CCOCC3)cc2)cc1S(=O)(=O)NCc1ccccc1,-,-,-,-,-,-
CC(=O)c1ccc(N2CCN(S(=O)(=O)c3c(C(=O)N4CCCCC4)c(C)n(C)c3C)CC2)cc1,-,-,-,-,-,-
N#C/C(=C/c1cn(-c2ccccc2)nc1-c1cccc(OCc2ccccc2)c1)C(=O)NCCCn1ccnc1,31,.,-,-,-,-
Fc1ccc(C2Nc3cccc4cccc(c34)N2)cc1,25,-,-,-,-,-
FC(F)(F)c1ccc(C2Nc3cccc4cccc(c34)N2)cc1,-,-,-,-,-,-
Cc1cccc(N(CC(=O)NC2CCCCC2)C(=O)CCCC(=O)Nc2ccccn2)c1,-,74,-,-,-,-
COc1cccc(C2C(C(=O)c3cc4ccccc4o3)=C(O)C(=O)N2CCN(C)C)c1OC (centres undefined),-,33.1,.,-,-,-
CCOC(=O)c1c(NC(=O)CSc2nc3ccc(OC)cc3[nH]2)sc2c1CC(C)(C)NC2(C)C,-,-,-,-,-,-
O=C(Nc1ccccc1C(=O)Nc1ccncc1)c1ccccc1,-,43,-,-,-,-
COc1ccc2c(Cl)c(C(=O)OCC(=O)c3ccc4c(c3)NC(=O)CO4)sc2c1Cl,-,-,-,-,-,.
CN1CCN(c2ccc(NC(=S)NC(=O)/C=C/c3ccco3)cc2)CC1,-,-,-,-,-,-
O=C(CN1C(=O)S/C(=C\c2ccc(F)cc2)C1=O)NC1C=CS(=O)(=O)C1 (centres undefined),-,-,-,-,-,-
COc1ccc(CN(Cc2cccn2C)C(=O)c2cc3cc(OC)ccc3[nH]2)cc1,-,-,-,-,-,-
Cc1c(CCC(=O)O)c(=O)oc2c(C)c(OCc3cc4c(cc3Cl)OCO4)ccc12,-,95,-,-,-,-
Cc1ccc(C(=O)NCC(=O)OCC(=O)N(CC(C)C)c2c(N)n(Cc3ccccc3)c(=O)[nH]c2=O)cc1C,-,-,-,-,-,-
Cc1ccc(NC(=O)CCCn2c(=O)oc3ccccc32)c(O)c1,-,-,-,-,-,-
O=C(CNC(=O)c1ccccc1Br)N/N=C/c1cc(Br)ccc1O,32,-,-,-,-,-
Cc1cc(C)cc(-n2ncc3c2CCCC3NC(=O)C2CCC2)c1 (centres undefined),-,53,-,-,-,-
O=C(COC(=O)c1ccc(Cl)c(S(=O)(=O)NCc2ccccc2)c1)NCC1CCCO1 (centres undefined),-,43.8,-,-,-,-
O=C(NCCCN1CCOCC1)c1ccc2c(c1)N(Cc1ccccc1)CCS2,-,58,-,-,-,-
CN(C)CCNC(=O)c1cccc2nc3cccc(F)c3nc12,33,-,-,-,-,.
COc1ccc(Cn2c(=O)[nH]c3cc(C(=O)NC4CCCC4)ccc3c2=O)cc1,-,-,-,-,-,-
O=C(Nc1nc(-c2ccc(S(=O)(=O)N3CCOCC3)cc2)cs1)c1ccccc1,-,-,-,-,-,-
CC1CCCCC1NC(=O)CCS(=O)(=O)c1cc2c(cc1Cl)NC(=O)CO2 (centres undefined),-,-,-,-,-,-
